Key:
Dipeptidyl peptidase 1 = Dipeptidyl peptidase 1 (Homo sapiens, UniProt P53634); experiment: Inhibition of human recombinant cathepsin C after 1 hr
[1] = Metabolic stability in rat plasma assessed as compound remaining after 30 mins by HPLC analysis; type: ADME, cell-free; conditions: read-out: Stability
Outline: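 Compound was incubated in rat plasma for 30 min, then % compound remaining was determined. Values are the mean of two or more independent assays.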

Cathepsin B = Cathepsin B (Homo sapiens, UniProt P07858); experiment: Inhibition of human recombinant cathepsin B after 1 hr
Cathepsin S = Cathepsin S (Homo sapiens, UniProt P25774); experiment: Inhibition of human recombinant cathepsin S after 1 hr
Cathepsin K = target: T1, Cathepsin K (Homo sapiens, UniProt P43235); experiment: Inhibition of human recombinant cathepsin K after 1 hr
T1 sequence (P43235 whole entry): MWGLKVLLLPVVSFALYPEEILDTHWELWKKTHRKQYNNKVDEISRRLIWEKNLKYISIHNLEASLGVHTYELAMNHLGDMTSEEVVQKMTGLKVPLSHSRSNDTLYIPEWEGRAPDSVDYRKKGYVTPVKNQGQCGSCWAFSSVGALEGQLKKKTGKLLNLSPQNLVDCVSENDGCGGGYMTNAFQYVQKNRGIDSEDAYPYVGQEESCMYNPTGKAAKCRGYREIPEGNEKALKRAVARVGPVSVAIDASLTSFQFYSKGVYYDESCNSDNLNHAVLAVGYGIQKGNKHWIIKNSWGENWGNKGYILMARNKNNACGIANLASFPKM

Procathepsin L = Procathepsin L (Homo sapiens, UniProt P07711); experiment: Inhibition of human recombinant cathepsin L after 1 hr
Plasma [2] = experiment: Metabolic stability in rat plasma in presence of broad spectrum esterase inhibitor; type: ADME, cell-free
Plasma [3] = experiment: Metabolic stability in rat plasma in presence of rat serum albumin; type: ADME, cell-free
Plasma [4] = experiment: Metabolic stability in rat plasma in presence of free cysteine; type: ADME, cell-free
Plasma [5] = experiment: Metabolic stability in rat plasma in presence of glutathione; type: ADME, cell-free
[6] = Bioavailability in dog at 5 mg/kg, iv and 10 mg/kg, po; type: ADME, organism-based, Canis lupus familiaris; conditions: in vivo
Mus musculus [7] = experiment: In vivo inhibition of cathepsin C in C57BL/6J mouse lung homogenates assessed as cleavage of H-Gly-Arg)2 R110 at 30 mg/kg, po after 0.5 hrs; type: functional; design: scale not given: the % may be the effect or the level left
Outline: (§1)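 Oral dose of 30 mg/kg to C57BL/6J mice, n = 5 per group. Crude lung homogenate was taken at 0.5, 1.5 and 3 h. Cathepsin C activity was measured by cleavage of (H-Gly-Arg)2 R110 at 10 μM and expressed as % inhibition.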

[8] = Volume of distribution at steady state in dog at 5 mg/kg, iv and 10 mg/kg, po; type: ADME, organism-based, Canis lupus familiaris; conditions: in vivo, read-out: Vdss
Mus musculus [9] = experiment: In vivo inhibition of cathepsin C in C57BL/6J mouse lung homogenates assessed as cleavage of H-Gly-Arg)2 R110 at 30 mg/kg administered intranasally after 1.5 hrs; type: functional; design: scale not given: the % may be the effect or the level left
[10] = Plasma clearance in dog at 5 mg/kg, iv and 10 mg/kg, po; type: ADME, organism-based, Canis lupus familiaris
[11] = AUC in dog at 10 mg/kg, po; type: ADME, organism-based, Canis lupus familiaris; design: dose 10 mg/kg, route oral; conditions: plasma
[12] = Volume of distribution at steady state in rat at 1 mg/kg, iv and 2 mg/kg, po; type: ADME, organism-based; conditions: in vivo, read-out: Vdss
[13] = Half life in rat at 1 mg/kg, iv and 2 mg/kg, po; type: ADME, organism-based; conditions: in vivo
Mus musculus [14] = experiment: In vivo inhibition of cathepsin C in C57BL/6J mouse lung homogenates assessed as cleavage of H-Gly-Arg)2 R110 at 30 mg/kg administered intranasally after 3 hrs; type: functional; design: scale not given: the % may be the effect or the level left
[15] = Half life in dog at 5 mg/kg, iv and 10 mg/kg, po; type: ADME, organism-based, Canis lupus familiaris; conditions: in vivo
Mus musculus [16] = experiment: In vivo inhibition of cathepsin C in C57BL/6J mouse lung homogenates assessed as cleavage of H-Gly-Arg)2 R110 at 30 mg/kg administered intranasally after 0.5 hrs; type: functional; design: scale not given: the % may be the effect or the level left
Mus musculus [17] = experiment: In vivo inhibition of cathepsin C in C57BL/6J mouse lung homogenates assessed as cleavage of H-Gly-Arg)2 R110 at 30 mg/kg, po after 3 hrs; type: functional; design: scale not given: the % may be the effect or the level left; outline: as §1
Rattus norvegicus [18] = experiment: Bioavailability in rat at 1 mg/kg, iv and 2 mg/kg, po; type: ADME, organism-based; conditions: in vivo
Rattus norvegicus [19] = experiment: AUC in rat at 2 mg/kg, po; type: ADME, organism-based, Plasma; design: dose 2 mg/kg, route oral; conditions: in vivo
[20] = Bioavailability in mouse at 5 mg/kg, iv and 20 mg/kg, po; type: ADME, organism-based; conditions: in vivo
[21] = Half life in mouse at 5 mg/kg, iv and 20 mg/kg, po; type: ADME, organism-based; conditions: in vivo
Mus musculus [22] = experiment: In vivo inhibition of cathepsin C in C57BL/6J mouse lung homogenates assessed as cleavage of H-Gly-Arg)2 R110 at 30 mg/kg, po after 1.5 hrs; type: functional; design: scale not given: the % may be the effect or the level left; outline: as §1
[23] = Volume of distribution at steady state in mouse at 5 mg/kg, iv and 20 mg/kg, po; type: ADME, organism-based; conditions: in vivo, read-out: Vdss
[24] = Plasma clearance in mouse at 5 mg/kg, iv and 20 mg/kg, po; type: ADME, organism-based
Mus musculus [25] = experiment: In vivo inhibition of cathepsin C in C57BL/6J mouse plasma assessed as cleavage of H-Gly-Arg)2 R110 at 30 mg/kg, po after 30 mins; type: functional; design: scale not given: the % may be the effect or the level left
Outline: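 Female/male not stated; mice dosed orally at 30 mg/kg (n = 5). Plasma cathepsin C activity was read as cleavage of (H-Gly-Arg)2 R110 substrate at 10 μM, sampled 30 min post-dose as part of a time course.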

Sequence of Dipeptidyl peptidase 1 (P53634 25-134 limits assumed): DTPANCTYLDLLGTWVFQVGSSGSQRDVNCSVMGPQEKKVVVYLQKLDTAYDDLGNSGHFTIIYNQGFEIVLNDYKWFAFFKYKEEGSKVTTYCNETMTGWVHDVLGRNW
Sequence of Dipeptidyl peptidase 1 (P53634 231-394 limits assumed): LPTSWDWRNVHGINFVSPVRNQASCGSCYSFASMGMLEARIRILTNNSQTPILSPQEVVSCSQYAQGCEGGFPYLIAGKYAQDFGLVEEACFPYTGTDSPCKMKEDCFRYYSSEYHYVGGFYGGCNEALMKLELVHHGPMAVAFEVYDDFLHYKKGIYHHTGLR
Sequence of Dipeptidyl peptidase 1 (P53634 395-463 limits assumed): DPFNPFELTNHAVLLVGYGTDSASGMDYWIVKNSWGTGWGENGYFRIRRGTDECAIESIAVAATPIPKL
Sequence of Cathepsin S (P25774 whole entry): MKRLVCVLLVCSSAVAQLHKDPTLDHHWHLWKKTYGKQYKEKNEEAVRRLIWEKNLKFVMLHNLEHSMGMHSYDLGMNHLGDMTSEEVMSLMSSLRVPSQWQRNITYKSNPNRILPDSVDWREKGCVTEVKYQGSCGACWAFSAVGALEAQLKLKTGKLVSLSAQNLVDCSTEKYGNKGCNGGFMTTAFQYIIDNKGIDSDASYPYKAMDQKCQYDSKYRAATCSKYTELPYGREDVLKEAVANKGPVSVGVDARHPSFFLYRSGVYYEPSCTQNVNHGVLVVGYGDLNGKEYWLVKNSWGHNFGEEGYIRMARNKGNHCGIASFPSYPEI
Sequence of Procathepsin L (P07711 whole entry): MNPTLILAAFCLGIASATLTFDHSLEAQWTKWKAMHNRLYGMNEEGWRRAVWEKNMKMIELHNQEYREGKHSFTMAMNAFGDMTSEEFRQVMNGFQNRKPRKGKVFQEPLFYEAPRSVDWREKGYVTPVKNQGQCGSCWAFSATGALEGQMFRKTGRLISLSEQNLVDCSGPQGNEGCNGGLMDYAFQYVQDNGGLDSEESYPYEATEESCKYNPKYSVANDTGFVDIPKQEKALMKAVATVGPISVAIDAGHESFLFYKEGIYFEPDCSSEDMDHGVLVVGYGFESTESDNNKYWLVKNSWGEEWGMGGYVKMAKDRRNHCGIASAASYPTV

Compound	IC50 (Dipeptidyl peptidase 1)	remaining at 0.5 h [1]	IC50 (Cathepsin B)	IC50 (Cathepsin S)	IC50 (Cathepsin K)	IC50 (Procathepsin L)	further results
N#CN1CCC(CCc2ccccc2)C1 (centres undefined)	2000 nM	13%	5010 nM	1580 nM	1260 nM	631 nM	–
N#CN1CCCC(CCc2ccccc2)C1 (centres undefined)	> 25100 nM	–	–	7940 nM	10000 nM	–	–
N#CN1CC[C@H](NS(=O)(=O)c2ccccc2)C1	316 nM	48%	3980 nM	501 nM	31.6 nM	–	–
N#CN1CC[C@@H](NS(=O)(=O)c2ccccc2)C1	316 nM	30%	10000 nM	1580 nM	200 nM	–	–
N#CN1CC[C@@H](NC(=O)c2ccc(F)cc2)C1	2510 nM	–	3980 nM	12600 nM	63.1 nM	–	–
COc1ccc(OC)c(S(=O)(=O)N[C@@H]2CCN(C#N)C2)c1	10 nM	23%	12600 nM	2000 nM	79.4 nM	1260 nM	–
O=CN1CC[C@@H](NS(=O)(=O)c2cccc(Br)c2)C1	> 25100 nM	95%	> 25100 nM	> 25100 nM	5010 nM	12600 nM	–
CC(C)(C)OC(=O)N1CC[C@@H](NS(=O)(=O)c2cccc(Br)c2)C1	> 25100 nM	≥ 100%	> 25100 nM	> 25100 nM	> 25100 nM	> 25100 nM	–
C[C@H]1C[C@@H](NS(=O)(=O)c2cccc(Br)c2)CN1C#N	158 nM	–	> 25100 nM	3980 nM	251 nM	3160 nM	–
C[C@H]1C[C@@H](NS(=O)(=O)c2cc(Br)ccc2Br)CN1C#N	3.16 nM	88%	> 25100 nM	1000 nM	39.8 nM	501 nM	bioavailability [6]: 20%; Activity (Mus musculus [7]): 32%; Vd [8]: 1.3 L/kg; Activity (Mus musculus [9]): 66%; clearance [10]: 29 mL/min/kg; AUC [11]: 1180 ng·h/mL; Vd [12]: 3.1 L/kg; half-life [13]: 12 min; Activity (Mus musculus [14]): 85%; half-life [15]: 42 min; Activity (Mus musculus [16]): 53%; Activity (Mus musculus [17]): 28%; F (Rattus norvegicus [18]): 8%; AUC (Rattus norvegicus [19]): 7 ng·h/mL; bioavailability [20]: 1%; half-life [21]: 12 min; Activity (Mus musculus [22]): 16%; Vd [23]: 0.4 L/kg; clearance [24]: 16 mL/min/kg; Activity (Mus musculus [25]): 35%
N#CN1CCCC1 [CYANO-PYRROLIDINE]	> 25100 nM	–	> 25100 nM	25100 nM	3980 nM	1580 nM	–

Further lines, with some results ahead:

IC50 (Dipeptidyl peptidase 1)	remaining at 0.5 h [1]	IC50 (Cathepsin B)	IC50 (Cathepsin S)	IC50 (Cathepsin K)	IC50 (Procathepsin L)	Compound	further results
1000 nM	–	1260 nM	3980 nM	–	1260 nM	N#CN1CC[C@@H](NC(=O)Nc2ccccc2)C1	–
7.94 nM	18%	6310 nM	316 nM	7.94 nM	39.8 nM	N#CN1CC[C@@H](NS(=O)(=O)c2cccc(Br)c2)C1	Stability (Plasma [2]): Stable; Stability (Plasma [3]): Stable; Stability (Plasma [4]): Stable; Stability (Plasma [5]): Stable
< 0.398 nM	18%	1580 nM	126 nM	2 nM	25.1 nM	N#CN1CC[C@@H](NS(=O)(=O)c2cc(Br)ccc2Br)C1	–
15800 nM	45%	> 25100 nM	15800 nM	1000 nM	2510 nM	C[C@@H]1C[C@@H](NS(=O)(=O)c2cccc(Br)c2)CN1C#N	–
> 25100 nM	88%	> 25100 nM	> 25100 nM	> 25100 nM	> 25100 nM	COc1ccc(OC)c(S(=O)(=O)N[C@@H]2C[C@@H](C)N(C#N)C2)c1	–
126 nM	–	> 25100 nM	15800 nM	631 nM	3160 nM	COc1ccc(OC)c(S(=O)(=O)N[C@@H]2C[C@H](C)N(C#N)C2)c1	–
